# Results published in ChEMBL document CHEMBL1165943, “Design and synthesis of new anticancer pyrimidines with multiple-kinase inhibitory effect” (Bioorg Med Chem, 2010).
# Key:
# KM12 [1] = assay: Growth inhibition of human KM12 cells after 48 hrs by sulforhodamine B assay; format: functional, cell-based; details: KM12, 48 h; for CC50: read-out: LC50 (the source's name)
# Procedure, shortened: (§1)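 Cells grown in RPMI 1640 with 5% FBS and 2 mM L-glutamine, seeded at 5,000–40,000 cells/well according to doubling time. After 24 h, time-zero plates are TCA-fixed. Five concentrations (10-fold or ½log dilutions, DMSO stocks) are applied for 48 h at 37 °C, 5% CO₂. Cells are TCA-fixed, SRB-stained and read at 515 nm. IC₅₀ is taken from [(Ti−Tz)/(C−Tz)]×100 = 50.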
# SK-MEL-5 [2] = assay: Cytotoxicity against human SK-MEL-5 cells assessed as cell growth at 0.001 uM after 48 hrs by sulforhodamine B assay; format: functional; details: SK-MEL-5, 48 h, read-out: Activity
# HCT-15 = assay: Cytotoxicity against human HCT15 cells assessed as cell growth at 10 uM after 48 hrs by sulforhodamine B assay; format: functional; details: HCT-15, 48 h, read-out: Activity
# Malme-3M = assay: Cytotoxicity against human MALME-3M cells assessed as cell growth at 0.01 uM after 48 hrs by sulforhodamine B assay; format: functional; details: read-out: Activity
# M14 = assay: Cytotoxicity against human M14 cells assessed as cell growth at 1 uM after 48 hrs by sulforhodamine B assay; format: functional; details: M14, 48 h, read-out: Activity
# OVCAR-4 [3] = assay: Cytotoxicity against human OVCAR4 cells assessed as cell growth at 1 uM after 48 hrs by sulforhodamine B assay; format: functional; details: OVCAR-4, 48 h, read-out: Activity
# SW-620 = assay: Cytotoxicity against human SW620 cells assessed as cell growth at 10 uM after 48 hrs by sulforhodamine B assay; format: functional; details: SW-620, 48 h, read-out: Activity
# SF-295 [4] = assay: Cytotoxicity against human SF295 cells assessed as cell growth at 0.01 uM after 48 hrs by sulforhodamine B assay; format: functional; details: SF-295, 48 h, read-out: Activity
# IGROV-1 = assay: Cytotoxicity against human IGROV1 cells assessed as cell growth at 1 uM after 48 hrs by sulforhodamine B assay; format: functional; details: IGROV-1, 48 h, read-out: Activity
# NCI-H23 = assay: Cytotoxicity against human NCI-H23 cells assessed as cell growth at 0.001 uM after 48 hrs by sulforhodamine B assay; format: functional; details: NCI-H23, 48 h, read-out: Activity
# A498 = assay: Cytotoxicity against human A498 cells assessed as cell growth at 100 nM after 48 hrs by sulforhodamine B assay; format: functional; details: A498, 48 h, read-out: Activity
# Procedure, shortened: (§2)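 Cells grown in RPMI 1640 with 5% FBS and 2 mM L-glutamine, seeded at 5,000–40,000 cells/well by doubling time. Time-zero plates TCA-fixed after 24 h. Five concentrations (10-fold or half-log dilutions from DMSO stock) added; 48 h at 37 °C, 5% CO2. Cold TCA fixation (final 10%, 60 min, 4 °C), 0.4% SRB stain, dye solubilized in 10 mM trizma base, A515.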
# 786-0 = assay: Cytotoxicity against human 786-0 cells assessed as cell growth at 0.001 uM after 48 hrs by sulforhodamine B assay; format: functional; details: 786-0, 48 h, read-out: Activity; procedure, shortened: as §2
# HL-60(TB) = assay: Cytotoxicity against human HL-60(TB) cells assessed as cell growth at 1 uM after 48 hrs by sulforhodamine B assay; format: functional; details: HL-60, 48 h, read-out: Activity
# Procedure, shortened: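 Five-concentration HL-60(TB) test in RPMI 1640 with 5% FBS and 2 mM L-glutamine. Cells are plated at 5,000–40,000/well and a TCA-fixed time-zero plate is read at drug addition after 24 h. Drug is dissolved in DMSO and given as five 10-fold or ½log dilutions for 48 h at 37 °C, 5% CO2. Settled cells are fixed with TCA, stained with SRB and read at 515 nm.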
# LOX IMVI = assay: Cytotoxicity against human LOXIMVI cells assessed as cell growth at 1 uM after 48 hrs by sulforhodamine B assay; format: functional; details: read-out: Activity
# U-251 [5] = assay: Cytotoxicity against human U251 cells assessed as cell growth at 1 uM after 48 hrs by sulforhodamine B assay; format: functional; details: U-251, 48 h, read-out: Activity
# BT-549 = assay: Cytotoxicity against human BT549 cells assessed as cell growth at 1 uM after 48 hrs by sulforhodamine B assay; format: functional; details: BT-549, 48 h, read-out: Activity; procedure, shortened: as §2
# HT-29 [6] = assay: Cytotoxicity against human HT-29 cells assessed as cell growth at 100 nM after 48 hrs by sulforhodamine B assay; format: functional; details: HT-29, 48 h, read-out: Activity
# SF-295 [7] = assay: Cytotoxicity against human SF295 cells assessed as cell growth at 1 uM after 48 hrs by sulforhodamine B assay; format: functional; details: SF-295, 48 h, read-out: Activity
# OVCAR-4 [8] = assay: Growth inhibition of human OVCAR4 cells after 48 hrs by sulforhodamine B assay; format: functional, cell-based; details: for CC50: read-out: LC50 (the source's name); procedure, shortened: as §1
# CAKI-1 [9] = assay: Cytotoxicity against human Caki1 cells assessed as cell growth at 100 nM after 48 hrs by sulforhodamine B assay; format: functional; details: CAKI-1, 48 h, read-out: Activity
# NCI/ADR-RES [10] = assay: Cytotoxicity against human NCI/ADR-RES cells assessed as cell growth at 1 uM after 48 hrs by sulforhodamine B assay; format: functional; details: read-out: Activity
# KM12 [11] = assay: Cytotoxicity against human KM12 cells assessed as cell growth at 100 nM after 48 hrs by sulforhodamine B assay; format: functional; details: KM12, 48 h, read-out: Activity
# U-251 [12] = assay: Cytotoxicity against human U251 cells assessed as cell growth at 0.001 uM after 48 hrs by sulforhodamine B assay; format: functional; details: U-251, 48 h, read-out: Activity
# SK-MEL-5 [13] = assay: Cytotoxicity against human SK-MEL-5 cells assessed as cell growth at 0.01 uM after 48 hrs by sulforhodamine B assay; format: functional; details: SK-MEL-5, 48 h, read-out: Activity
# NCI/ADR-RES [14] = assay: Growth inhibition of human NCI/ADR-RES cells after 48 hrs by sulforhodamine B assay; format: functional, cell-based; details: for CC50: read-out: LC50 (the source's name); procedure, shortened: as §1
# HT-29 [15] = assay: Cytotoxicity against human HT-29 cells assessed as cell growth at 1 uM after 48 hrs by sulforhodamine B assay; format: functional; details: HT-29, 48 h, read-out: Activity
# OVCAR-5 [16] = assay: Growth inhibition of human OVCAR5 cells after 48 hrs by sulforhodamine B assay; format: functional, cell-based; details: OVCAR-5, 48 h; for CC50: read-out: LC50 (the source's name); procedure, shortened: as §1
# OVCAR-5 [17] = assay: Cytotoxicity against human OVCAR5 cells assessed as cell growth at 0.001 uM after 48 hrs by sulforhodamine B assay; format: functional; details: OVCAR-5, 48 h, read-out: Activity
# DU-145 = assay: Cytotoxicity against human DU145 cells assessed as cell growth at 0.001 uM after 48 hrs by sulforhodamine B assay; format: functional; details: DU-145, 48 h, read-out: Activity
# CAKI-1 [18] = assay: Cytotoxicity against human Caki1 cells assessed as cell growth at 10 uM after 48 hrs by sulforhodamine B assay; format: functional; details: CAKI-1, 48 h, read-out: Activity; procedure, shortened: as §2
# [19] = Homo sapiens, NCI/ADR-RES, 48 h
structure (smiles),measurement,setting,value
CC(=O)Nc1cccc(-c2ccc(-c3ccnc(NC(=O)Nc4cc(C(F)(F)F)cc(C(F)(F)F)c4)n3)cn2)c1.Cl,GI50,KM12 [1],2.59 µM
same,IC50,KM12 [1],2.59 µM
same,TGI,KM12 [1],8.01 µM
same,CC50,KM12 [1],27.9 µM
same,growth at 0.001 µM,SK-MEL-5 [2],96%
same,growth at 10 µM,HCT-15,-86%
same,growth at 0.01 µM,Malme-3M,88%
same,growth at 1 µM,M14,-68%
same,growth at 1 µM,OVCAR-4 [3],4%
same,growth at 10 µM,SW-620,41%
same,growth at 0.01 µM,SF-295 [4],94%
same,growth at 1 µM,IGROV-1,-2%
same,growth at 0.001 µM,NCI-H23,91%
same,growth at 0.1 µM,A498,64%
same,growth at 0.001 µM,786-0,96%
same,growth at 1 µM,HL-60(TB),28%
same,growth at 1 µM,LOX IMVI,-40%
same,growth at 1 µM,U-251 [5],-32%
same,growth at 1 µM,BT-549,43%
same,growth at 0.1 µM,HT-29 [6],101%
same,growth at 1 µM,SF-295 [7],-15%
same,GI50,"OVCAR-4 [8]; Homo sapiens, OVCAR-4, 48 h",1.57 µM
same,TGI,"OVCAR-4 [8]; Homo sapiens, OVCAR-4, 48 h",11.1 µM
same,IC50,"OVCAR-4 [8]; Homo sapiens, OVCAR-4, 48 h, read-out: IC50",1.57 µM
same,CC50,"OVCAR-4 [8]; Homo sapiens, OVCAR-4, 48 h",39 µM
same,growth at 0.1 µM,CAKI-1 [9],64%
same,growth at 1 µM,NCI/ADR-RES [10],17%
same,growth at 0.1 µM,KM12 [11],92%
same,growth at 0.001 µM,U-251 [12],98%
same,growth at 0.01 µM,SK-MEL-5 [13],91%
same,GI50,NCI/ADR-RES [14]; [19],3.66 µM
same,TGI,NCI/ADR-RES [14]; [19],47.4 µM
same,IC50,"NCI/ADR-RES [14]; Homo sapiens, NCI/ADR-RES, 48 h, read-out: IC50",3.66 µM
same,CC50,NCI/ADR-RES [14]; [19],> 100 µM
same,growth at 1 µM,HT-29 [15],-6%
same,GI50,OVCAR-5 [16],11.8 µM
same,IC50,OVCAR-5 [16],11.8 µM
same,TGI,OVCAR-5 [16],24.5 µM
same,CC50,OVCAR-5 [16],50.8 µM
same,growth at 0.001 µM,OVCAR-5 [17],97%
same,growth at 0.001 µM,DU-145,112%
same,growth at 10 µM,CAKI-1 [18],-36%
CC(=O)c1ccccc1-c1ccc(-c2ccnc(NC(=O)Nc3cc(N4CCOCC4)cc(C(F)(F)F)c3)n2)cn1,GI50,KM12 [1],> 100 µM
same,IC50,KM12 [1],> 100 µM
same,TGI,KM12 [1],> 100 µM
same,CC50,KM12 [1],> 100 µM
same,growth at 0.001 µM,SK-MEL-5 [2],99%
same,growth at 10 µM,HCT-15,87%
same,growth at 0.01 µM,Malme-3M,103%
same,growth at 1 µM,M14,9%
same,growth at 1 µM,OVCAR-4 [3],48%
same,growth at 10 µM,SW-620,102%
same,growth at 0.01 µM,SF-295 [4],90%
same,growth at 1 µM,IGROV-1,40%
same,growth at 0.001 µM,NCI-H23,98%
same,growth at 0.1 µM,A498,72%
same,growth at 0.001 µM,786-0,103%
same,growth at 1 µM,HL-60(TB),88%
same,growth at 1 µM,LOX IMVI,54%
same,growth at 1 µM,U-251 [5],63%
same,growth at 1 µM,BT-549,21%
same,growth at 0.1 µM,HT-29 [6],98%
same,growth at 1 µM,SF-295 [7],48%
same,TGI,"OVCAR-4 [8]; Homo sapiens, OVCAR-4, 48 h",> 100 µM
same,CC50,"OVCAR-4 [8]; Homo sapiens, OVCAR-4, 48 h",> 100 µM
same,IC50,OVCAR-4 [8]; ovcar-4,Not Active
same,growth at 0.1 µM,CAKI-1 [9],84%
same,growth at 1 µM,NCI/ADR-RES [10],50%
same,growth at 0.1 µM,KM12 [11],89%
same,growth at 0.001 µM,U-251 [12],93%
same,growth at 0.01 µM,SK-MEL-5 [13],99%
same,TGI,NCI/ADR-RES [14]; [19],> 100 µM
same,CC50,NCI/ADR-RES [14]; [19],> 100 µM
same,IC50,NCI/ADR-RES [14]; nci/adr-res,Not Active
same,growth at 1 µM,HT-29 [15],76%
same,GI50,OVCAR-5 [16],> 100 µM
same,IC50,OVCAR-5 [16],> 100 µM
same,TGI,OVCAR-5 [16],> 100 µM
same,CC50,OVCAR-5 [16],> 100 µM
same,growth at 0.001 µM,OVCAR-5 [17],94%
same,growth at 0.001 µM,DU-145,100%
same,growth at 10 µM,CAKI-1 [18],86%
